In data set [1] the target is Fibroblast growth factor 2 (Homo sapiens, UniProt P09038). Put plainly: Binding affinity for FGF2 by BIAcore solution affinity assay. An outline of the steps:
(§1)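 Surface plasmon resonance solution affinity assay: growth factor preequilibrated with ligand in solution, then injected; specific binding after background subtraction converted to free protein concentration under mass-transport conditions. Kd derived assuming 1:1 stoichiometry; duplicates averaged where measured.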
(Surface plasmon resonance follows binding to a sensor surface in real time, without labels.)

Data set [2] addresses T1, Vascular endothelial growth factor A, long form (Homo sapiens, UniProt P15692).
T1 sequence (P15692 whole entry): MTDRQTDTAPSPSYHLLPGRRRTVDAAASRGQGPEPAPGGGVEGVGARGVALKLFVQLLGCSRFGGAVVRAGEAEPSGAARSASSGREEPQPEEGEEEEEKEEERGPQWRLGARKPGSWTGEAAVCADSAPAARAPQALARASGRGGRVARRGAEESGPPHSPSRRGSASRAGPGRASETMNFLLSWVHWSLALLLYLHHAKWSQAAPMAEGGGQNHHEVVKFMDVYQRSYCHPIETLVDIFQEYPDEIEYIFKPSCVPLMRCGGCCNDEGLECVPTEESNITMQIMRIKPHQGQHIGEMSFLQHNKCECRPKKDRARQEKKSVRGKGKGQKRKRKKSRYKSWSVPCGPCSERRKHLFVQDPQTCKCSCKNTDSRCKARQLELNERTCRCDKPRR
Kind of data set: Binding affinity for VEGF by BIAcore solution affinity assay. An outline of the steps:
as §1

Data set [3] deals with Fibroblast growth factor 1 (Homo sapiens, UniProt P05230). Kind of data set: Binding affinity for FGF1 by BIAcore solution affinity assay. In short, it runs like this: as §1
Fibroblast growth factor 1, sequence (P05230 whole entry): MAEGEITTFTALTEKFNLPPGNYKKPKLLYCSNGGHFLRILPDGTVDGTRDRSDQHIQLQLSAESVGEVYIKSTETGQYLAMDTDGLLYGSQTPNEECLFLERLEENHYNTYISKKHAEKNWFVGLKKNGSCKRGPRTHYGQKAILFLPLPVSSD
Another data set addresses T2, Heparanase (Homo sapiens, UniProt Q9Y251).
T2 sequence (Q9Y251 whole entry): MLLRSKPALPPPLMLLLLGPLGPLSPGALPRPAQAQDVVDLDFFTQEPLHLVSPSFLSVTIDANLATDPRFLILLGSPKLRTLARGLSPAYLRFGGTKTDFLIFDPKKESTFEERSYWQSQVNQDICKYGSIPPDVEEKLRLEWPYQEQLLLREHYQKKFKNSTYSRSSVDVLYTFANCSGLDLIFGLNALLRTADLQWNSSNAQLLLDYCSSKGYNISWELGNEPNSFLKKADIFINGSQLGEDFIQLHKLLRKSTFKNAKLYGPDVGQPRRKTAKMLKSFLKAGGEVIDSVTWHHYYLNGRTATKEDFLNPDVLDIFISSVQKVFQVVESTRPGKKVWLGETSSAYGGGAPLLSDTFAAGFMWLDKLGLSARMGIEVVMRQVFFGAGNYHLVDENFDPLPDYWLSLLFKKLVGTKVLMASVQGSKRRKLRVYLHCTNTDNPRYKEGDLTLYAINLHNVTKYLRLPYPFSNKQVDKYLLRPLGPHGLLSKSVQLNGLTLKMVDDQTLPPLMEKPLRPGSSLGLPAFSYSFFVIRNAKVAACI
Kind of data set: Inhibitory activity against human platelet heparanase by Microcon ultrafiltration assay. In short, it runs like this:
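Platelet-derived heparanase (100 ng) in 40 mM acetate pH 5.0, 0.1 mg/mL BSA with inhibitor, preequilibrated 10 min at 22 °C. Started with 5 μM [3H]HS, 4 h at 22 °C. Cleaved fragments separated by 10 kDa ultrafiltration and counted; activity = 4 h minus time-0 filtrate, compared with inhibitor-free control. IC50.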

Data set [4] has as its system Human alphaherpesvirus 1. Put plainly: Inhibition of cell to cell spread of HSV1. Type of data set: functional, organism-based, Human herpesvirus 1 strain KOS. To be noted: Human alphaherpesvirus 1, KOS321. In short, it runs like this: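 African green monkey kidney monolayers infected with HSV-1 KOS321, then 5-fold compound dilutions (0.032–20 μM) in serum-free overlay for 3 days at 37 °C. Area of 20 plaques measured from images, expressed relative to mock-treated cells. IC50 derived.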

For data set [5], the system named is Human alphaherpesvirus 1. Kind of data set: Inhibition of HSV1 infection. The following applies: Human alphaherpesvirus 1, KOS321. It is filed as functional, organism-based, Human herpesvirus 1 strain KOS.
The next data set relates to Rattus norvegicus. Kind of data set: Plasma concentration in male Sprague-Dawley rat administered with 2.5 mg/kg, iv. Type of data set: ADME, organism-based. Also on record: dose 2.5 mg/kg, route intravenous. The following applies: in vivo. In short, it runs like this:
(§2)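 Plasma sampled predose to 48 h, counted in triplicate by liquid scintillation, no decay correction; <3× background excluded. Apparent parameters from notionally linear log-concentration phase; mean ± SD, n = 4.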

A short description of data set [6]: Area under curve (0-12h) male Sprague-Dawley rat administered with 2.5 mg/kg, iv. The following applies: in vivo. Also on record: time < 12 hr, dose 2.5 mg/kg, route intravenous. It is filed as ADME, organism-based. In short, it runs like this:
as §2

A short description of data set [7]: Half life in male Sprague-Dawley rat administered with 2.5 mg/kg, iv. It is filed as ADME, organism-based. Also on record: dose 2.5 mg/kg, route intravenous. To be noted: in vivo. In short, it runs like this: as §2
A short description of data set [8]: Volume of distribution in male Sprague-Dawley rat administered with 2.5 mg/kg, iv. Type of data set: ADME, organism-based. Also on record: dose 2.5 mg/kg, route intravenous. The following applies: in vivo, read-out: Vdss. An outline of the steps: as §2
The nature of data set [9]: Clearance in male Sprague-Dawley rat administered with 2.5 mg/kg, iv. Type of data set: ADME, organism-based. Also on record: dose 2.5 mg/kg, route intravenous. The following applies: in vivo. In short, it runs like this: as §2

Each structure is given as a SMILES string.

The term Kd denotes the equilibrium constant for the complex coming apart. High values mean weaker binding, low ones tighter binding. For orientation: IC50 means the concentration that gives 50% inhibition. Lower therefore signals inhibition by little substance. One may read the AUC(0-t) as the area under the concentration-time curve up to a stated or last time point. A lower AUC(0-t) goes with less exposure. Broadly, the half-life is the time needed for the level to fall by half in the phase considered. The low end stands for rapid decline, the high end for slow decline. One may read the clearance as a measure of how efficiently the substance is removed, as volume per time. A higher clearance goes with efficient removal.

Fibroblast growth factor 2, sequence (P09038 143-288 limits assumed): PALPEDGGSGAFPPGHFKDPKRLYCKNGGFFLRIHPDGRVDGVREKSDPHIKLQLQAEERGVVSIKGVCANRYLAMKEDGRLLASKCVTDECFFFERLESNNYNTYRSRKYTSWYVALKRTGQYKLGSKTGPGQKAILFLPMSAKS

Consider `OC[C@H]1O[C@H](O[C@@H]2[C@H](O)[C@@H](O[C@@H]3[C@H](O)[C@@H](O[C@@H]4[C@H](O)[C@@H](O[C@@H]5[C@@H](OCc6ccccc6)O[C@H](CO)[C@@H](O)[C@@H]5O)O[C@H](CO)[C@H]4O)O[C@H](CO)[C@H]3O)O[C@H](CO)[C@H]2O)[C@@H](O)[C@@H](O)[C@@H]1O`, for which the Kd worked out at 86 nM in [1], 1.7 nM in data set [2] and 0.12 nM in data set [3]. Besides, the IC50 stood at 1830 nM at Heparanase, 1000 nM with Human alphaherpesvirus 1 [4] and 2000 nM in the data set with Human alphaherpesvirus 1 [5]. Besides, in the data set on Rattus norvegicus, the Cp was 20500 ng/mL. In data set [6], the AUC(0-t) at 12 h was determined as 12600 ng·h/mL. This molecule showed a half-life in data set [7] of 49.8 min. The Vd in data set [8] worked out at 0.0384 L. The clearance in [9] is 3.32 mL/min/kg.

Turning to `O=C(CCCC[C@@H]1SC[C@@H]2NC(=O)N[C@@H]21)NCCCCCC(=O)N[C@H]1O[C@H](CO)[C@@H](O)[C@H](O)[C@@H]1O[C@H]1O[C@H](CO)[C@@H](O)[C@H](O[C@H]2O[C@H](CO)[C@@H](O)[C@H](O[C@H]3O[C@H](CO)[C@@H](O)[C@H](O[C@H]4O[C@H](CO)[C@@H](O)[C@H](O)[C@@H]4O)[C@@H]3O)[C@@H]2O)[C@@H]1O`, the Kd in [1] turned out to be 84 nM; in data set [2] it was 7.2 nM; in data set [3] it was 0.39 nM. Further, the IC50 was 1850 nM at Heparanase, 3000 nM in the data set on Human alphaherpesvirus 1 [4] and 2000 nM in the data set on Human alphaherpesvirus 1 [5]. In addition, the Cp in the data set with Rattus norvegicus was found to be 14000 ng/mL. The molecule further displayed an AUC(0-t) at 12 h in data set [6] of 6500 ng·h/mL. The molecule further gave a half-life in data set [7] of 47.4 min. The Vd in [8] came to 0.0551 L. Also, the clearance in data set [9] is 6.33 mL/min/kg.

In the case of `CCCCCCCCO[C@H]1O[C@H](CO)[C@@H](O)[C@H](O)[C@@H]1O[C@H]1O[C@H](CO)[C@@H](O)[C@H](O[C@H]2O[C@H](CO)[C@@H](O)[C@H](O[C@H]3O[C@H](CO)[C@@H](O)[C@H](O[C@H]4O[C@H](CO)[C@@H](O)[C@H](O)[C@@H]4O)[C@@H]3O)[C@@H]2O)[C@@H]1O`, the Kd amounted to 68 nM in data set [1], 1.7 nM in data set [2] and 0.144 nM in data set [3]. For the same molecule, the IC50 came out at 1640 nM at Heparanase, 400 nM in the data set with Human alphaherpesvirus 1 [4] and 1000 nM in the data set on Human alphaherpesvirus 1 [5]. For the same molecule, the Cp in the data set on Rattus norvegicus worked out at 35600 ng/mL. In data set [6], this molecule registered an AUC(0-t) at 12 h of 29700 ng·h/mL. This molecule showed a half-life in data set [7] of 66 min. Besides, the Vd in data set [8] came to 0.0229 L. The same molecule showed a clearance in data set [9] of 1.39 mL/min/kg.

Take `O=C(COc1ccccc1)N[C@H]1O[C@H](CO)[C@@H](O)[C@H](O)[C@@H]1O[C@H]1O[C@H](CO)[C@@H](O)[C@H](O[C@H]2O[C@H](CO)[C@@H](O)[C@H](O[C@H]3O[C@H](CO)[C@@H](O)[C@H](O[C@H]4O[C@H](CO)[C@@H](O)[C@H](O)[C@@H]4O)[C@@H]3O)[C@@H]2O)[C@@H]1O`: the figures for the Kd in data set [1], in data set [2] and in [3] were 112 nM, 7.1 nM and 0.66 nM, respectively. For the same molecule, the half-maximal inhibitory concentration (IC50) was 2020 nM against Heparanase, 5000 nM in the data set with Human alphaherpesvirus 1 [4] and 7000 nM with Human alphaherpesvirus 1 [5].

The values above are taken from ChEMBL document CHEMBL1140436, “Synthesis, biological activity, and preliminary pharmacokinetic evaluation of analogues of a phosphosulfomannan angiogenesis inhibitor (PI-88)” (J Med Chem, 2005).
